Laboratory results taken from ChEMBL document CHEMBL4385612, “Novel 15-Lipoxygenase-1 Inhibitor Protects Macrophages from Lipopolysaccharide-Induced Cytotoxicity” (J Med Chem, 2019).
Calls of active or inactive are those of the source. No cut-off for these calls is given here.

What was measured:
[1] = biological target: T1, Polyunsaturated fatty acid lipoxygenase ALOX15 (Homo sapiens, UniProt P16050); test: Inhibition of human recombinant N-terminal His6-tagged 15-LOX1 expressed in Escherichia coli BL21(DE3) using linoleic acid as substrate preincubated for 10 mins followed by substrate addition by UV absorption analysis
T1 sequence (P16050 whole entry): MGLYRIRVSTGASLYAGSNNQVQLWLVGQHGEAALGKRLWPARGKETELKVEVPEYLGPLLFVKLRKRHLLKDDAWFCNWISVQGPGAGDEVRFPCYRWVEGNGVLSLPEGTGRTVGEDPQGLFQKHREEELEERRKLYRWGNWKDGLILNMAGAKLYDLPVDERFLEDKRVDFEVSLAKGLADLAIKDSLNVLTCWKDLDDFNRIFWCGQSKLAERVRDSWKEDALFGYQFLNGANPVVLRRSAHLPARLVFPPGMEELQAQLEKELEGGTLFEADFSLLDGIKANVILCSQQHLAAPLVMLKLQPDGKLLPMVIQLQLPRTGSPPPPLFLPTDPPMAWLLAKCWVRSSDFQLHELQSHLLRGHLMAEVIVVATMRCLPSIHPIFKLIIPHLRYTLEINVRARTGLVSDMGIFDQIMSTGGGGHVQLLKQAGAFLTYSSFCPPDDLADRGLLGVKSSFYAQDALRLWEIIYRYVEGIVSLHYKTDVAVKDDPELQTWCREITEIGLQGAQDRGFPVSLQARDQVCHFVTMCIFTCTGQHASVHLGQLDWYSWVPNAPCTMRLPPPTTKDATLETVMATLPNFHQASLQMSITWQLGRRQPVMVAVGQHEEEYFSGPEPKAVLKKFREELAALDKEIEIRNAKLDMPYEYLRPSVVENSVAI

RAW264.7 [2] = test: Protection against LPS-induced cell death in mouse RAW264.7 cells assessed as increase in cell viability at 5 uM measured after 48 hrs by MTS assay relative to control; assay type: functional
Procedure, shortened: (§1)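 RAW 264.7 cells seeded at 5000 per well. Given 100 μg/mL LPS together with compound (0.2, 1, 5 μM) for 48 h. Viability measured by MTS: reagent for 2 h at 37 °C, absorbance at 490 nm. Compared with LPS-only control. n = 3–13, mean ± SEM.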

RAW264.7 [3] = test: Inhibition of LPS/IFNgamma-stimulated lipid peroxidation in mouse RAW264.7 cells at 5 uM after 24 hrs by BODIPY 581/591 C11-staining based FACS assay; assay type: functional, cell-based
Procedure, shortened: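 RAW 264.7 cells, 10 × 10^6 per well, incubated overnight. Then LPS/IFNγ (10 ng/mL each) for 24 h with or without inhibitor at 5 μM. Unstimulated cells served as control. Stained with BODIPY 581/591 C11 for 30 min at 37 °C. Red-to-green fluorescence shift measured by flow cytometry, 488 nm excitation. n = 3, mean ± SEM.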

[4] = biological target: T2, Polyunsaturated fatty acid lipoxygenase ALOX15 (Mus musculus) (UniProt P39654); test: Inhibition of N144 probe binding to 15-LOX in mouse RAW264.7 cells measured after 2 mins by HRP-coupled Western blot analysis; assay type: cell-based
T2 sequence (whole entry): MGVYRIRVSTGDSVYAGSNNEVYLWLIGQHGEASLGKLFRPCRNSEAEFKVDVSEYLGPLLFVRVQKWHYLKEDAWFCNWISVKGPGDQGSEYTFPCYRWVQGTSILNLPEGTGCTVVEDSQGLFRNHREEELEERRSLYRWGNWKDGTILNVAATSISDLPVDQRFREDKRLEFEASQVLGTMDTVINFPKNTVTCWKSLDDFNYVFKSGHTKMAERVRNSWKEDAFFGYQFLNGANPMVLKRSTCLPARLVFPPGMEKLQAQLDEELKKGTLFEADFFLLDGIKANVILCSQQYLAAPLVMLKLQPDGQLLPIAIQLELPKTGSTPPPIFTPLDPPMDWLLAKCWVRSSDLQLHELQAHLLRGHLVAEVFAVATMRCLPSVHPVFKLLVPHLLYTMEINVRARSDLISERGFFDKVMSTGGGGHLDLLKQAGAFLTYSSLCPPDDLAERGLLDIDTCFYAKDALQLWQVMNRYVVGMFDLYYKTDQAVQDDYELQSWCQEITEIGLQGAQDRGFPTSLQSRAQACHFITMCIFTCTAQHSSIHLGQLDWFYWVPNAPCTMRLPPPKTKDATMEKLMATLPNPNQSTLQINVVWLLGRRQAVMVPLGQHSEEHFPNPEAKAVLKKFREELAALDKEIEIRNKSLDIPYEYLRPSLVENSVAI
Procedure, shortened: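 Lysates of inhibitor-treated and untreated RAW 264.7 cells exposed to covalent alkene probe N144 for 2 min. Probe then biotinylated by oxidative Heck reaction with a biotinylated phenylboronic acid and detected on blots with streptavidin–HRP. Blots also probed for 15-LOX-1 and β-actin. Band intensities normalised to β-actin. n = 3 independent experiments, mean ± SEM.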

[5] = biological target: T2, Polyunsaturated fatty acid lipoxygenase ALOX15 (Mus musculus); test: Inhibition of 15LOX1 in LPS/IFNgamma-stimulated mouse RAW264.7 cells assessed as down regulation of iNOS gene expression at 5 uM preincubated for 20 hrs followed by LPS/IFNgamma stimulation and measured after 4 hrs by RT-PCR analysis relative to control; assay type: cell-based
Procedure, shortened: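 RAW 264.7 cells pretreated with compound (0.2, 1, 5 μM) for 20 h, then stimulated with LPS/IFNγ (10 ng/mL each) for 4 h in its presence. Total RNA isolated and integrity checked by 28S/18S ratio. RNA reverse-transcribed, and 10 ng cDNA used per real-time PCR. iNOS expression calculated by 2^–ΔΔCt and normalised to the stimulated positive control. n = 3–4, mean ± SEM.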

RAW264.7 [6] = test: Protection against LPS-induced cell death in mouse RAW264.7 cells assessed as increase in cell viability measured after 48 hrs by MTS assay; assay type: functional, cell-based; procedure, shortened: as §1
[7] = Stability in pH 7.4 2-betamercaptoethanol at 25 to 50 uM by UV-spectra analysis; assay type: physicochemical; conditions: buffer, pH 7.4, 50 µM
Procedure, shortened: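 UV spectrum of compound recorded during incubation with 2-mercaptoethanol at pH 7.4, to follow thiol conjugate addition to the α,β-unsaturated amide.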

[8] = biological target: T2, Polyunsaturated fatty acid lipoxygenase ALOX15 (Mus musculus); test: Inhibition of 15-LOX1 in LPS/IFNgamma-stimulated mouse RAW264.7 cells assessed as reduction in nitric oxide production preincubated for 20 hrs followed by LPS/IFNgamma stimulation and measured after 4 hrs by colorimetric method; assay type: cell-based
Procedure, shortened: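 RAW 264.7 cells stimulated with LPS and IFNγ (10 ng/mL each). Figure legend: compound added at 0.2, 1 and 5 μM for 20 h, then LPS/IFNγ for a further 4 h. Methods describe 2 × 10^6 cells per well and a 24 h incubation at 5 μM. Total nitrate/nitrite measured with a colorimetric kit. Stimulated control set to 100%. n = 3, mean ± SEM.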

[9] = biological target: T2, Polyunsaturated fatty acid lipoxygenase ALOX15 (Mus musculus); test: Inhibition of 15LOX1 in mouse RAW blue cells assessed as suppression of LPS/IFNgamma-stimulated NFkappaB activation by measuring reduction in SEAP release at 0.2 to 5 uM preincubated for 20 hrs followed by LPS/IFNgamma-stimulation and measured after 4 hrs by quanti blue reagent-based reporter gene assay; assay type: cell-based
Procedure, shortened: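 RAW-Blue cells (RAW 264.7 carrying an NF-κB–SEAP reporter, kept with 200 μg/mL Zeocin) seeded at 10 × 10^4 per well the day before. Pretreated with compound (0.2, 1, 5 μM) for 20 h, then LPS and IFNγ (10 ng/mL each) added for 4 h. Secreted SEAP read with QuantiBlue after 2 h at 37 °C, absorbance 635–655 nm. n = 8–16, mean ± SEM.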

**Q.** Which IC50 [1] does the source give for CCCNC(=O)c1c(C(=O)OCC)[nH]c2cc(Cl)ccc12 here?
**A.** > 20 µM

**Q.** Which IC50 [1] does the source give for O=C(NC1CC1)c1cc2ccc(Cl)cc2[nH]1 here?
**A.** > 20 µM

**Q.** With CCOC(=O)c1[nH]c2cc(Cl)ccc2c1C(=O)C[C@@H](C)CCCC(C)C as the compound, how does the Activity (RAW264.7 [2]) read?
**A.** Active

**Q.** Which inhibition (RAW264.7 [3]) does the source give for c1ccc2c(c1)SCc1c-2[nH]c2ccccc12 here?
**A.** Active

**Q.** For CCCNC(=O)c1[nH]c2cc(Cl)ccc2c1C(=O)C[C@H](C)CCCC(C)C, which IC50 [1] is on record?
**A.** > 20 µM

**Q.** With CCOC(=O)c1[nH]c2cc(Cl)ccc2c1/C=C/C(=O)NCCc1ccccc1 as the compound, how does the IC50 [1] read?
**A.** > 20 µM

**Q.** Which results are given for CC(c1cc2ccccc2s1)N(O)C(N)=O (centres undefined)?
**A.** inhibition (RAW264.7 [3]): Active; Activity (RAW264.7 [2]): Active

**Q.** Which IC50 [1] does the source give for CCCNC(=O)c1[nH]c2cc(Cl)ccc2c1C(=O)C[C@@H](C)CCCC(C)C here?
**A.** > 20 µM

**Q.** For CCOC(=O)c1[nH]c2cc(Cl)ccc2c1/C=C/C(=O)NCc1ccccc1OC, which inhibition (RAW264.7 [3]) is on record?
**A.** Active

**Q.** And the inhibition [4]?
**A.** Active

**Q.** What about the inhibition [5] of the same compound?
**A.** 50%

**Q.** And the Activity (RAW264.7 [2])?
**A.** 20%

**Q.** And the Activity (RAW264.7 [6])?
**A.** Dose-dependent effect

**Q.** And the Stability [7]?
**A.** Stable

**Q.** What about the inhibition [8] of the same compound?
**A.** Dose-dependent effect

**Q.** What about the inhibition [9] of the same compound?
**A.** Active

**Q.** With CCCNC(=O)c1[nH]c2cc(Cl)ccc2c1/C=C/C(=O)NCc1ccccc1OC as the compound, how does the IC50 [1] read?
**A.** > 20 µM

**Q.** Which IC50 [1] does the source give for CCCNC(=O)c1[nH]c2cc(Cl)ccc2c1CN(C)C here?
**A.** > 20 µM
